E coli WT inh: blocks growth of wild type E. coli BW25113. hit rate 0.05% among 20,000. E. coli BW25113 growth inhibition, OD600. inhibition, % at 10 µM. AID 552; in the data active = inhibition above about 40%;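 also: bacteria exposed to compound for 20 hours at 37 °C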
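Assay system: Bacterial strain in a whole-cell growth screen | Amount: Inoculum from a 1:1000 dilution of a 1.5 h subculture | Detection: Absorbance at 615 nm as a measure of bacterial growth | Timing: 20 h exposure, 37 °C | Buffer or medium: LB plus kanamycin 50 µg/mL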
* hit, by the source's call. The full list was thinned out, with hits kept by preference.

SMILES | E coli WT inh
O=C(N1CCOCC1)N1CCC(NC(=O)C23CC4CC(CC(C4)C2)C3)CC1 | -1
O=C(NCCCN1CCCC1=O)c1cccc(C(F)(F)F)c1 | 1
Cc1cn([C@H]2C=C[C@@H](CO)O2)c(=O)[nH]c1=O | 2
CC1(C)CC(=O)CC(C)(C)N1OC(=O)c1ccncc1 | 2
COc1ccc(C(=O)COC(=O)CCn2nnc(-c3cccs3)n2)cc1 | 5
O=C(Nc1ccc2c(c1)OCCO2)C1CCCN(S(=O)(=O)c2cnc[nH]2)C1 (configuration not stated) | 13
COc1cc(C(=O)Nc2cc(Cl)ccc2C)c(-n2cnnn2)cc1OC | -1
Cc1ccc(C(=O)CCNc2ccc(F)c(Cl)c2)o1 | 6
COCc1c(C)cc(C)c(/C=N/O)c1C | 1
COc1ccc(S(=O)(=O)N(C)CC(=O)NC2CC2)cc1 | 3
COc1ccc2nc(S(=O)Cc3ncc(C)c(OC)c3C)[nH]c2c1 (configuration not stated) | 4
O=C(CN1CCCN(S(=O)(=O)c2ccc(Br)cc2)CC1)Nc1ccc2cn[nH]c2c1 | 3
O=S(=O)(c1ccc(OCC(O)CN2CCc3ccccc3C2)cc1)N1CCOCC1 (configuration not stated) | -4
N#Cc1c(NC(=O)COC(=O)C2CC3C=CC2C3)oc(-c2ccccc2)c1-c1ccccc1 (configuration not stated) | -5
COC(=O)c1cc(C)sc1NC(=O)c1cccnc1 | -16
C[C@@H]1C[C@H]2[C@@H]3CCC4=CC(=O)C=C[C@]4(C)[C@@]3(F)[C@@H](O)C[C@]2(C)[C@H]1C(=O)CO | 8
COc1ccc(-n2c(=O)c3c4c(sc3n3c(C)nnc23)CCCC4)cc1 | -3
CS(=O)(=O)N1CCC(C(=O)Nc2ccc(Br)cc2F)CC1 | 1
CC(=O)c1cc(OC(=O)c2ccncc2)ccc1OC(=O)c1ccncc1 | -24
CCn1cc(C(=O)O)c(=O)c2cc(F)c(N3CCNCC3)cc21 | 76*
O=C(c1cccc(Cl)c1)N1CCN(Cc2ccccc2F)CC1 | -15
COc1ccc(-c2nc3c(c(=O)n(C)c(=O)n3C)n2CC2CC(c3ccccc3)=NO2)cc1OC (configuration not stated) | 13
COc1ccc(OC)c(NS(=O)(=O)Cc2ccccc2)c1 | 7
COc1cc(C)c(S(=O)(=O)N2CCCC2)cc1C | 4
O=C(Nc1ccc(F)cc1F)NC1CC(=O)N(Cc2ccccc2)C1 (configuration not stated) | 1
SMILES | E coli WT inh
CCCC(C)C1C(C#N)=C(N)Oc2cc(C)oc(=O)c21 (configuration not stated) | 1
COc1ccc(-c2[nH]c(-c3cccc(OC)c3)nc2SCC(=O)NCc2ccco2)cc1 | -2
CCOC(=O)C(C(C)=O)c1c(Br)c(O)c(O)c2c(C(=O)c3ccc(C)cc3)coc12 (configuration not stated) | -12
CC1CN(S(=O)(=O)c2ccc(Cl)c(C(F)(F)F)c2)CC(C)O1 (configuration not stated) | -8
O=C1CC(Cc2ccccc2)C(=O)N1CCCn1ccnc1 (configuration not stated) | -3
CCOc1c(C)cc2[nH]c(CCC(=O)O)nc2c1C | -3
O=C1CSC(=Nc2cc(Cl)ccc2Cl)N1 | 1
CCOC(=O)c1cn(CC)c2cc(N3CCOCC3)c(F)cc2c1=O | 16
CCn1cc(C(=O)O)c(=O)c2cc(F)c(N3CCNCC3)nc21 | 75*
CCOC(=O)N1CCN(C(=O)c2cn(CC)c3cc(N4CCN(C)CC4)c(F)cc3c2=O)CC1 | 71*
CCOC(=O)N1CCN(C(=O)c2nc3ccccc3s2)CC1 | 1
O=C(O)CCCNS(=O)(=O)c1ccc(NCc2ccccc2)c(C(=O)O)c1 | -5
CCOC(=O)C1=C(C)NC(=O)NC1c1cc(C)sc1C (configuration not stated) | -13
CCn1cc(C(=O)O)c(=O)c2ccc(C)nc21 | 26
COc1cccc(OCCOc2c(OC)cccc2OC)c1 | -2
COc1ccc(NC(=O)Nc2cc(C)ccc2OC(F)F)c(OC)c1 | -12
C=CCn1c(SCC(N)=O)nnc1-c1cc(Br)ccc1O | -19
CN(C1CCS(=O)(=O)C1)S(=O)C12CC3CC(CC(C3)C1)C2 (configuration not stated) | 4
O=C(OCc1c(Cl)cccc1Cl)c1cccnc1 | 11
Cc1nc(N2CCc3ccccc32)[nH]c(=O)c1CCC(C)C | -6
Cc1ccc(C(CC(=O)N2CCOCC2)c2ccco2)cc1 (configuration not stated) | -16
COC(=O)c1ccccc1NC(=O)CNC(=O)c1ccco1 | -22
CC1CCc2cc(F)ccc2N1C(=O)c1ccc2c(c1)OCO2 (configuration not stated) | -6
O=C(CCN1C(=O)c2ccccc2S1(=O)=O)Nc1nc2c(s1)CCCC2 | -25
O=C(CCn1c(=O)oc2ccccc21)NCCN1CCOCC1 | 18
SMILES | E coli WT inh
O=c1[nH]c(=O)n([C@H]2C[C@H](O)[C@@H](CO)O2)cc1F | 17
O=C(COc1ccc(S(=O)(=O)N2CCc3ccccc32)cc1Cl)NCc1ccccn1 | -23
CSc1nc(-c2ccco2)nn1S(C)(=O)=O | -26
Cc1cn([C@H]2C[C@H](N=[N+]=[N-])[C@@H](CO)O2)c(=O)[nH]c1=O | 72*
C=CCNC(=O)C1CC(=O)N(c2ccc(OCC(=O)Nc3ccccc3)cc2)C1 (configuration not stated) | -5
Cc1nc(Nc2nc(=O)c3ccccc3n2C)nc2c(C)cccc12 | 11
CC1CCc2cc(F)cc3c(O)c(C(=O)NCC4CCCO4)c(=O)n1c23 (configuration not stated) | 7
CCCN(CCC)CCNC(=O)C(NS(=O)(=O)c1ccc2c(c1)CCC(=O)N2)c1ccccc1 (configuration not stated) | -4
Cc1onc(-c2ccccc2)c1C(=O)N1CCCSC1=Nc1ccccc1 | 6
COc1cc(C)c(N)cc1C(C)C | 9
Cc1c(C(=O)NC(C)CN2CCCCC2)oc2ccccc12 (configuration not stated) | -15
CN(C)c1ccc(NC(=O)Cn2cc3c(n2)CCCC3)cc1 | 6
Cc1ccc2c(c1)-c1c(cnn1CC(=O)Nc1ccccc1N1CCN(C)CC1)CO2 | 20
CCOc1ccccc1C1CC(c2ccc(Br)cc2)Nc2nc(N)nn21 (configuration not stated) | 8
COC(=O)c1ccc(NC(=O)CSc2nnc(COc3ccccc3)n2C)cc1 | -15
COc1cc(OC)c(C(=O)Nc2ncn[nH]2)cc1OC | 1
CC(=O)c1coc2ccc(OCC(=O)O)cc12 | 10
COc1ccccc1OCc1nc(Cc2ccc(Cl)cc2)no1 | -18
Cc1ccc(-n2ncc3c(=O)n(CC(=O)N4CCCc5ccccc54)cnc32)cc1C | 0
CCN(CC)C(=O)C1=C(C)Nc2nnnn2C1c1cccnc1 (configuration not stated) | 5
